From ChEMBL document CHEMBL1156778, “Synthesis and structure-activity studies of biphenyl analogues of the tuberculosis drug (6S)-2-nitro-6-{[4-(trifluoromethoxy)benzyl]oxy}-6,7-dihydro-5H-imidazo[2,1-b][1,3]oxazine (PA-824)” (J Med Chem, 2010)
Converted amounts (≈) assume the structure as drawn.

Key:
[1] = system: Mycobacterium tuberculosis; assay: Antitubercular activity against Mycobacterium tuberculosis H37Rv in anaerobic condition after 7 days by low oxygen recovery assay; assay type: functional; details: 168 h
[2] = system: Vero; assay: Cytotoxicity against african green monkey Vero cells after 72 hrs by MTS assay; assay type: cell-based; details: Chlorocebus sabaeus
How it was run: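 VERO cells (CCL-81), 72 h exposure, tetrazolium dye read-out.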

[3] = system: Mycobacterium tuberculosis; assay: Antitubercular activity against Mycobacterium tuberculosis H37Rv infected in BALB/c mouse assessed as ratio of lung CFU for compound to lung CFU for PA-824 at 100 mg/kg, po daily for 5 days a week for 3 weeks; assay type: functional
[4] = Metabolic stability in pooled CD1 mouse liver microsomes assessed as compound remaining after 1 hr by LC-MS-MS; assay type: ADME, Microsome; details: read-out: Stability
How it was run: (§1)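 Test compound at 1 μM with pooled CD-1 mouse or human liver microsomes (0.5 mg/mL protein) and NADPH-regenerating system (3.3 mM MgCl2, 3.3 mM G6P, 0.4 U/mL G6PD, 1.3 mM NADP+) in 75 mM phosphate, pH 7.4, 0.5% DMSO, 37 °C. Stopped at 0 and 60 min with MeCN containing metoprolol internal standard. LC-MS/MS (ESI, SRM), duplicates. % remaining = 100 × mean peak-area ratio at 60 min / at 0 min.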

[5] = system: Mycobacterium tuberculosis; assay: Antitubercular activity against Mycobacterium tuberculosis H37Rv in aerobic condition after 7 days by microplate alamar blue assay; assay type: functional; details: 168 h
How it was run: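 M. tuberculosis H37Rv, replicating culture; 8-day microplate assay with Alamar blue added on day 7 to read growth. […] Mean of at least two independent determinations ± SD.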

[6] = Metabolic stability in pooled human liver microsomes assessed as compound remaining after 1 hr by LC-MS-MS; assay type: ADME, Microsome; details: read-out: Stability; how it was run: as §1
[7] = system: Mycobacterium tuberculosis; assay: Antitubercular activity against Mycobacterium tuberculosis H37Rv infected in BALB/c mouse measured per mouse at 100 mg/kg, po daily for 5 days a week for 3 weeks; assay type: functional

O=[N+]([O-])c1cn2c(n1)OC[C@@H](OCc1ccc(-c3ccc(OC(F)(F)F)c(Cl)c3)cc1)C2
MIC [1]: 0.9 µM (≈ 0.423 µg/mL) | IC50 [2]: > 125 µM | fold change (FC) [3]: 281 | remaining at 1 h [4]: 84% | MIC [5]: 0.03 µM (≈ 0.0141 µg/mL) | remaining at 1 h [6]: 90% | CFU [7]: 6.4

O=[N+]([O-])c1cn2c(n1)OC[C@@H](OCc1ccc(-c3ccccc3OCCCO)cc1)C2
MIC [1]: 2.7 µM (≈ 1.15 µg/mL) | IC50 [2]: > 125 µM | fold change (FC) [3]: <0.01 | remaining at 1 h [4]: 21% | MIC [5]: 0.34 µM (≈ 0.145 µg/mL) | remaining at 1 h [6]: 59% | CFU [7]: 1100000

O=[N+]([O-])c1cn2c(n1)OC[C@@H](OCc1ccc(-c3ccc(C(F)(F)F)cc3)cc1)C2
MIC [1]: 1.4 µM (≈ 0.587 µg/mL) | IC50 [2]: > 125 µM | fold change (FC) [3]: 72 | remaining at 1 h [4]: 85% | MIC [5]: 0.03 µM (≈ 0.0126 µg/mL) | remaining at 1 h [6]: 60% | CFU [7]: 1100

O=[N+]([O-])c1cn2c(n1)OC[C@@H](OCc1ccc(-c3ccc(OC(F)(F)F)cc3Cl)cc1)C2
MIC [1]: 0.78 µM (≈ 0.366 µg/mL) | IC50 [2]: > 125 µM | fold change (FC) [3]: 23 | remaining at 1 h [4]: 86% | MIC [5]: 0.04 µM (≈ 0.0188 µg/mL) | remaining at 1 h [6]: 91% | CFU [7]: 390

N#Cc1ccc(-c2ccc(CO[C@@H]3COc4nc([N+](=O)[O-])cn4C3)cc2)cc1
MIC [1]: 0.58 µM (≈ 0.218 µg/mL) | IC50 [2]: > 125 µM | fold change (FC) [3]: 3.6 | remaining at 1 h [4]: 58% | MIC [5]: 0.025 µM (≈ 0.00941 µg/mL) | remaining at 1 h [6]: 95% | CFU [7]: 4500

COc1c(F)cc(F)cc1-c1ccc(CO[C@@H]2COc3nc([N+](=O)[O-])cn3C2)cc1
MIC [1]: 0.86 µM (≈ 0.359 µg/mL) | IC50 [2]: > 125 µM | fold change (FC) [3]: 0.4 | remaining at 1 h [4]: 2% | MIC [5]: 0.04 µM (≈ 0.0167 µg/mL) | remaining at 1 h [6]: 72% | CFU [7]: 200000

O=[N+]([O-])c1cn2c(n1)OC[C@@H](OCc1ccc(-c3ccc(Cl)c(OC(F)F)c3)cc1)C2
MIC [1]: 1.1 µM (≈ 0.497 µg/mL) | IC50 [2]: > 125 µM | fold change (FC) [3]: 10 | remaining at 1 h [4]: 86% | MIC [5]: 0.03 µM (≈ 0.0136 µg/mL) | remaining at 1 h [6]: 83% | CFU [7]: 150

O=[N+]([O-])c1cn2c(n1)OC[C@@H](OCc1ccc(-c3ccc(Oc4ccccc4)cc3)cc1)C2
MIC [1]: 2.7 µM (≈ 1.2 µg/mL) | IC50 [2]: > 125 µM | fold change (FC) [3]: <0.01 | remaining at 1 h [4]: 48% | MIC [5]: 0.04 µM (≈ 0.0177 µg/mL) | remaining at 1 h [6]: 22% | CFU [7]: 330000

O=[N+]([O-])c1cn2c(n1)OC[C@@H](OCc1ccc(-c3ccc(OCCCN4CCOCC4)cc3)cc1)C2
MIC [1]: 1 µM (≈ 0.495 µg/mL) | IC50 [2]: > 125 µM | fold change (FC) [3]: 0.05 | remaining at 1 h [4]: 14% | MIC [5]: 0.097 µM (≈ 0.048 µg/mL) | remaining at 1 h [6]: 11% | CFU [7]: 310000

O=[N+]([O-])c1cn2c(n1)OC[C@@H](OCc1ccc(-c3ccc(Cl)c(C(F)(F)F)c3)cc1)C2
MIC [1]: 1.9 µM (≈ 0.862 µg/mL) | IC50 [2]: > 125 µM | fold change (FC) [3]: 7.7 | remaining at 1 h [4]: 96% | MIC [5]: 0.035 µM (≈ 0.0159 µg/mL) | remaining at 1 h [6]: 92% | CFU [7]: 30

O=[N+]([O-])c1cn2c(n1)OC[C@@H](OCc1ccc(-c3ccc(CNc4ccccc4)cc3)cc1)C2
MIC [1]: 0.63 µM (≈ 0.288 µg/mL) | IC50 [2]: > 125 µM | fold change (FC) [3]: 0.03 | remaining at 1 h [4]: 52% | MIC [5]: 0.06 µM (≈ 0.0274 µg/mL) | remaining at 1 h [6]: 12% | CFU [7]: 500000

COc1ccc(-c2ccc(CO[C@@H]3COc4nc([N+](=O)[O-])cn4C3)cc2)cc1F
MIC [1]: 1.9 µM (≈ 0.759 µg/mL) | IC50 [2]: > 125 µM | fold change (FC) [3]: 0.02 | remaining at 1 h [4]: 50% | MIC [5]: 0.04 µM (≈ 0.016 µg/mL) | remaining at 1 h [6]: 80% | CFU [7]: 850000

O=[N+]([O-])c1cn2c(n1)OC[C@@H](OCc1ccc(-c3cccc(OCc4ccccc4)c3)cc1)C2
MIC [1]: 0.88 µM (≈ 0.403 µg/mL) | IC50 [2]: > 125 µM | fold change (FC) [3]: 0.66 | remaining at 1 h [4]: 50% | MIC [5]: 0.12 µM (≈ 0.0549 µg/mL) | remaining at 1 h [6]: 64% | CFU [7]: 120000

O=[N+]([O-])c1cn2c(n1)OC[C@@H](OCc1ccc(-c3ccc(OC(F)(F)F)c(F)c3)cc1)C2
MIC [1]: 0.34 µM (≈ 0.154 µg/mL) | IC50 [2]: > 125 µM | fold change (FC) [3]: 419 | remaining at 1 h [4]: 86% | MIC [5]: 0.03 µM (≈ 0.0136 µg/mL) | remaining at 1 h [6]: 93% | CFU [7]: 4.3

O=[N+]([O-])c1cn2c(n1)OC[C@@H](OCc1ccc(-c3ccc(F)cc3)cc1)C2
MIC [1]: 1.4 µM (≈ 0.517 µg/mL) | IC50 [2]: > 125 µM | fold change (FC) [3]: 3 | remaining at 1 h [4]: 55% | MIC [5]: 0.015 µM (≈ 0.00554 µg/mL) | remaining at 1 h [6]: 75% | CFU [7]: 5400

CC(=O)c1ccc(-c2ccc(CO[C@@H]3COc4nc([N+](=O)[O-])cn4C3)cc2)cc1
MIC [1]: 0.73 µM (≈ 0.287 µg/mL) | IC50 [2]: > 125 µM | fold change (FC) [3]: <0.01 | remaining at 1 h [4]: 70% | MIC [5]: 0.04 µM (≈ 0.0157 µg/mL) | remaining at 1 h [6]: 36% | CFU [7]: 110000

COc1cccc(F)c1-c1ccc(CO[C@@H]2COc3nc([N+](=O)[O-])cn3C2)cc1
MIC [1]: 0.81 µM (≈ 0.323 µg/mL) | IC50 [2]: > 125 µM | fold change (FC) [3]: 0.07 | remaining at 1 h [4]: 0% | MIC [5]: 0.13 µM (≈ 0.0519 µg/mL) | remaining at 1 h [6]: 91% | CFU [7]: 1100000

O=[N+]([O-])c1cn2c(n1)OC[C@@H](OCc1ccc(-c3ccc(C(F)(F)F)cc3Cl)cc1)C2
MIC [1]: 1.4 µM (≈ 0.635 µg/mL) | IC50 [2]: > 125 µM | fold change (FC) [3]: 7.2 | remaining at 1 h [4]: 93% | MIC [5]: 0.03 µM (≈ 0.0136 µg/mL) | remaining at 1 h [6]: 92% | CFU [7]: 540

O=[N+]([O-])c1cn2c(n1)OC[C@@H](OCc1ccc(-c3ccc(Cl)c(OC(F)(F)F)c3)cc1)C2
MIC [1]: 0.95 µM (≈ 0.446 µg/mL) | IC50 [2]: > 125 µM | fold change (FC) [3]: 9.7 | remaining at 1 h [4]: 92% | MIC [5]: 0.04 µM (≈ 0.0188 µg/mL) | remaining at 1 h [6]: 95% | CFU [7]: 360
